Results taken from ChEMBL document CHEMBL1154686, “Pyrazoline bearing benzimidazoles: search for anticancer agent” (2010).

Key:
Type in all cases: functional
OVCAR-4 = test: Growth inhibition of human OVCAR4 cells after 48 hrs by SRB assay; conditions: OVCAR-4, 48 h
In short: (§1)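 NCI-60 panel protocol with adherent lines. Cells were seeded at 5,000–40,000 cells/well, depending on doubling time, and pre-incubated 24 h at 37 °C, 5% CO₂. Time-zero plates were TCA-fixed at drug addition. Drugs were dissolved in DMSO and exposed for 48 h. Cells were fixed with cold TCA (final 10%) for 60 min at 4 °C, stained with 0.4% SRB in 1% acetic acid for 10 min, solubilized with 10 mM trizma base, and read at A515.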

A549 = test: Growth inhibition of human A549 cells after 48 hrs by SRB assay; conditions: A549, 48 h; in short: as §1
SK-OV-3 = test: Growth inhibition of human SKOV3 cells after 48 hrs by SRB assay; conditions: SK-OV-3, 48 h; in short: as §1
ACHN = test: Growth inhibition of human ACHN cells after 48 hrs by SRB assay; in short: as §1
K562 = test: Growth inhibition of human K562 cells after 48 hrs by SRB assay; conditions: K562, 48 h
In short: (§2)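 Suspension leukemia lines were run in the NCI-60 SRB format. Cells were plated at 5,000–40,000 cells/well and pre-incubated 24 h at 37 °C, 5% CO₂, with time-zero plates fixed at drug addition. Drug exposure in DMSO-derived dilutions lasted 48 h. Settled cells were fixed with 80% TCA (final 16%), stained with 0.4% SRB, solubilized in 10 mM trizma base, and read at 515 nm. Percent growth was taken relative to the time-zero and control readings.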

NCI-H460 = test: Growth inhibition of human NCI-H460 cells after 48 hrs by SRB assay; conditions: NCI-H460, 48 h; in short: as §1
HT-29 = test: Growth inhibition of human HT-29 cells after 48 hrs by SRB assay; conditions: HT-29, 48 h; in short: as §1
HCC 2998 = test: Growth inhibition of human HCC2998 cells after 48 hrs by SRB assay; conditions: HCC 2998, 48 h; in short: as §1
SK-MEL-28 = test: Growth inhibition of human SK-MEL-28 cells after 48 hrs by SRB assay; conditions: SK-MEL-28, 48 h; in short: as §1
CAKI-1 = test: Growth inhibition of human Caki1 cells after 48 hrs by SRB assay; conditions: CAKI-1, 48 h; in short: as §1
OVCAR-5 = test: Growth inhibition of human OVCAR5 cells after 48 hrs by SRB assay; conditions: OVCAR-5, 48 h; in short: as §1
IGROV-1 = test: Growth inhibition of human IGROV1 cells after 48 hrs by SRB assay; conditions: IGROV-1, 48 h; in short: as §1
MOLT-4 = test: Growth inhibition of human MOLT4 cells after 48 hrs by SRB assay; conditions: MOLT-4, 48 h; in short: as §2
SNB-75 = test: Growth inhibition of human SNB75 cells after 48 hrs by SRB assay; conditions: SNB-75, 48 h; in short: as §1
NCI/ADR-RES = test: Growth inhibition of human NCI/ADR-RES cells after 48 hrs by SRB assay; in short: as §1
UACC-62 = test: Growth inhibition of human UACC62 cells after 48 hrs by SRB assay; conditions: UACC-62, 48 h
In short: (§3)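 NCI 60-cell panel, five-dose format: cells plated at 5,000–40,000/well by doubling time, preincubated 24 h at 37 °C, 5% CO2; time-zero plates TCA-fixed. Compound dissolved in DMSO, five concentrations (0.01, 0.1, 1, 10, 100 µM) plus control, 48 h. Cells fixed with cold TCA, stained with 0.4% SRB in 1% acetic acid, bound dye solubilized in 10 mM trizma base, absorbance at 515 nm. GI50 taken from [(Ti–Tz)/(C–Tz)]×100 = 50.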

SK-MEL-5 = test: Growth inhibition of human SK-MEL-5 cells after 48 hrs by SRB assay; conditions: SK-MEL-5, 48 h; in short: as §1
MCF7 = test: Growth inhibition of human MCF7 cells after 48 hrs by SRB assay; conditions: MCF7, 48 h; in short: as §1
M14 = test: Growth inhibition of human M14 cells after 48 hrs by SRB assay; conditions: M14, 48 h; in short: as §1
OVCAR-3 = test: Growth inhibition of human OVCAR-3 cells after 48 hrs by SRB assay; conditions: OVCAR-3, 48 h; in short: as §1
HOP-92 = test: Growth inhibition of human HOP92 cells after 48 hrs by SRB assay; conditions: HOP-92, 48 h; in short: as §1
HL-60(TB) = test: Growth inhibition of human HL-60(TB) cells after 48 hrs by SRB assay; conditions: HL-60, 48 h
In short: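 NCI-60 protocol: cells seeded at 5,000–40,000/well by doubling time and preincubated 24 h at 37 °C, 5% CO2. Drug, dissolved in DMSO, was added at one dose (10^-5 M) or five 10-fold dilutions, then incubated 48 h. Suspension cells were fixed with 80% TCA (final 16%) and stained with 0.4% SRB, read at 515 nm. GI50 was derived from percentage growth versus time-zero and control.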

SF-539 = test: Growth inhibition of human SF539 cells after 48 hrs by SRB assay; conditions: SF-539, 48 h; in short: as §1
UACC-257 = test: Growth inhibition of human UACC257 cells after 48 hrs by SRB assay; conditions: UACC-257, 48 h; in short: as §3
T47D = test: Growth inhibition of human T47D cells after 48 hrs by SRB assay; in short: as §3
[1] = read-out: LC50 (the source's name)

**Q.** What does the source list for `COc1ccc(C2CC(c3nc4ccccc4[nH]3)=NN2c2ccccc2)cc1OC` (stereo not given)?
**A.** GI50 (OVCAR-4): 9.31 µM; TGI (OVCAR-4): > 100 µM; CC50 (OVCAR-4; [1]): > 100 µM; GI50 (A549): 17.1 µM; TGI (A549): > 100 µM; CC50 (A549; [1]): > 100 µM; GI50 (SK-OV-3): 33.1 µM; TGI (SK-OV-3): > 100 µM; CC50 (SK-OV-3; [1]): > 100 µM; GI50 (ACHN): 14 µM; TGI (ACHN): > 100 µM; CC50 (ACHN; [1]): > 100 µM; GI50 (K562): > 100 µM; TGI (K562): > 100 µM; CC50 (K562; [1]): > 100 µM; GI50 (NCI-H460): 13.6 µM; TGI (NCI-H460): 40 µM; CC50 (NCI-H460; [1]): > 100 µM; GI50 (HT-29): 9.91 µM; TGI (HT-29): 24.7 µM; CC50 (HT-29; [1]): 61.4 µM; GI50 (HCC 2998): 12.4 µM; TGI (HCC 2998): 26.1 µM; CC50 (HCC 2998; [1]): 55 µM; GI50 (SK-MEL-28): 13.1 µM; TGI (SK-MEL-28): 39 µM; CC50 (SK-MEL-28; [1]): > 100 µM; GI50 (CAKI-1): 3.6 µM; TGI (CAKI-1): 24.7 µM; CC50 (CAKI-1; [1]): > 100 µM; GI50 (OVCAR-5): 26.7 µM; TGI (OVCAR-5): > 100 µM; CC50 (OVCAR-5; [1]): > 100 µM; GI50 (IGROV-1): 0.92 µM; TGI (IGROV-1): 19.1 µM; CC50 (IGROV-1; [1]): > 100 µM; GI50 (MOLT-4): 17.9 µM; TGI (MOLT-4): > 100 µM; CC50 (MOLT-4; [1]): > 100 µM; GI50 (SNB-75): 11 µM; TGI (SNB-75): 47.4 µM; CC50 (SNB-75; [1]): > 100 µM; GI50 (NCI/ADR-RES): 19 µM; TGI (NCI/ADR-RES): 94.5 µM; CC50 (NCI/ADR-RES; [1]): > 100 µM; GI50 (UACC-62): 2.59 µM; TGI (UACC-62): > 100 µM; CC50 (UACC-62; [1]): > 100 µM; GI50 (SK-MEL-5): 2.62 µM; TGI (SK-MEL-5): 15.1 µM; CC50 (SK-MEL-5; [1]): 67.6 µM; GI50 (MCF7): 2.41 µM; TGI (MCF7): 15.3 µM; CC50 (MCF7; [1]): 54.2 µM; GI50 (M14): 16.1 µM; TGI (M14): > 100 µM; CC50 (M14; [1]): > 100 µM; GI50 (OVCAR-3): 4.17 µM; TGI (OVCAR-3): 18.9 µM; CC50 (OVCAR-3; [1]): 62.2 µM; GI50 (HOP-92): 3.89 µM; TGI (HOP-92): > 100 µM; CC50 (HOP-92; [1]): > 100 µM; GI50 (HL-60(TB)): > 100 µM; TGI (HL-60(TB)): > 100 µM; CC50 (HL-60(TB); [1]): > 100 µM; GI50 (SF-539): 15 µM; TGI (SF-539): 38.6 µM; CC50 (SF-539; [1]): 99.5 µM; GI50 (UACC-257): 77.1 µM; TGI (UACC-257): > 100 µM; CC50 (UACC-257; [1]): > 100 µM; GI50 (T47D): 3.09 µM; TGI (T47D): 51.1 µM; CC50 (T47D; [1]): > 100 µM
